According to ChEMBL document CHEMBL5058577, “EUbOPEN Chemogenomics Library 2 (Multiplex)” (2022):

Tested on: HEK-293T
Test: Multiplex assay against HEK293T
Type: toxicity, cell-based
Details: human
How it was run: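 Cells were classed with CellPathfinder machine-learning gating, first as Hoechst high-intensity objects or normal cells, then (normal cells) as healthy, pyknosed or fragmented nuclei, and finally (pyknosed cells) as mitotic or apoptotic. Staining of live cells at seeding used Hoechst33342, BioTracker Green Microtubule Cytoskeleton Dye, MitoTracker Red and Annexin V Alexa Fluor 680, with imaging on a CQ1 microscope at 37°C and 5% CO2 after compound addition. Tubulin, mitochondrial-mass and membrane-permeability phenotypes are per cents of healthy-nucleus cells.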

[1] = 12 h, 1 µM, compound concentration 1 uM, replicate 1
[2] = 12 h, 1 µM, compound concentration 1 uM, replicate 2
[3] = 12 h, 10 µM, compound concentration 10 uM, replicate 1
[4] = 12 h, 10 µM, compound concentration 10 uM, replicate 2
[5] = 24 h, 1 µM, compound concentration 1 uM, replicate 1
[6] = 24 h, 1 µM, compound concentration 1 uM, replicate 2
[7] = 24 h, 10 µM, compound concentration 10 uM, replicate 1
[8] = 24 h, 10 µM, compound concentration 10 uM, replicate 2
[9] = 48 h, 1 µM, compound concentration 1 uM, replicate 1
[10] = 48 h, 1 µM, compound concentration 1 uM, replicate 2
[11] = 48 h, 10 µM, compound concentration 10 uM, replicate 1
[12] = 48 h, 10 µM, compound concentration 10 uM, replicate 2

O=C(NCCN1CCC(n2c(=O)[nH]c3cc(Cl)ccc32)CC1)c1ccc(F)cc1 [HALOPEMIDE]
Population Apoptotic (%) [1]: 46%
Population Fragmented Nuclei (%) [1]: 5%
Population Healthy Nuclei (%) [1]: 81%
Population Hoechst High Intensity Objects (%) [1]: 7%
Population Membrane Permeable-Phenotype (%) [1]: 0%
Population Mitochondria Different-Phenotype (%) [1]: 54%
Population Mitotic Cells (%) [1]: 53%
Population Normal (%) [1]: 92%
Population Pyknosed Nuclei (%) [1]: 13%
Population Tubulin-Different-Phenotype (%) [1]: 42%
Total Cell Count [1]: 334
Population Apoptotic (%) [2]: 43%
Population Healthy Nuclei (%) [2]: 79%
Population Hoechst High Intensity Objects (%) [2]: 10%
Population Mitochondria Different-Phenotype (%) [2]: 62%
Population Mitotic Cells (%) [2]: 56%
Population Normal (%) [2]: 89%
Population Pyknosed Nuclei (%) [2]: 15%
Population Tubulin-Different-Phenotype (%) [2]: 29%
Total Cell Count [2]: 373
Population Apoptotic (%) [3]: 39%
Population Fragmented Nuclei (%) [3]: 5%
Population Healthy Nuclei (%) [3]: 74%
Population Hoechst High Intensity Objects (%) [3]: 14%
Population Membrane Permeable-Phenotype (%) [3]: 0%
Population Mitochondria Different-Phenotype (%) [3]: 76%
Population Mitotic Cells (%) [3]: 60%
Population Normal (%) [3]: 85%
Population Pyknosed Nuclei (%) [3]: 20%
Population Tubulin-Different-Phenotype (%) [3]: 68%
Total Cell Count [3]: 460
Population Apoptotic (%) [4]: 65%
Population Fragmented Nuclei (%) [4]: 6%
Population Healthy Nuclei (%) [4]: 72%
Population Hoechst High Intensity Objects (%) [4]: 13%
Population Membrane Permeable-Phenotype (%) [4]: 1%
Population Mitochondria Different-Phenotype (%) [4]: 84%
Population Mitotic Cells (%) [4]: 34%
Population Normal (%) [4]: 86%
Population Pyknosed Nuclei (%) [4]: 21%
Population Tubulin-Different-Phenotype (%) [4]: 59%
Total Cell Count [4]: 319
Population Apoptotic (%) [5]: 40%
Population Fragmented Nuclei (%) [5]: 7%
Population Healthy Nuclei (%) [5]: 79%
Population Hoechst High Intensity Objects (%) [5]: 3%
Population Membrane Permeable-Phenotype (%) [5]: 1%
Population Mitochondria Different-Phenotype (%) [5]: 35%
Population Mitotic Cells (%) [5]: 59%
Population Normal (%) [5]: 96%
Population Pyknosed Nuclei (%) [5]: 12%
Population Tubulin-Different-Phenotype (%) [5]: 24%
Total Cell Count [5]: 471
Population Fragmented Nuclei (%) [6]: 9%
Population Hoechst High Intensity Objects (%) [6]: 6%
Population Membrane Permeable-Phenotype (%) [6]: 0%
Population Mitochondria Different-Phenotype (%) [6]: 37%
Population Normal (%) [6]: 93%
Population Pyknosed Nuclei (%) [6]: 11%
Population Tubulin-Different-Phenotype (%) [6]: 21%
Total Cell Count [6]: 508
Population Apoptotic (%) [7]: 27%
Population Fragmented Nuclei (%) [7]: 8%
Population Healthy Nuclei (%) [7]: 72%
Population Hoechst High Intensity Objects (%) [7]: 8%
Population Membrane Permeable-Phenotype (%) [7]: 1%
Population Mitochondria Different-Phenotype (%) [7]: 63%
Population Mitotic Cells (%) [7]: 72%
Population Normal (%) [7]: 91%
Population Pyknosed Nuclei (%) [7]: 19%
Population Tubulin-Different-Phenotype (%) [7]: 64%
Total Cell Count [7]: 580
Population Apoptotic (%) [8]: 64%
Population Fragmented Nuclei (%) [8]: 9%
Population Healthy Nuclei (%) [8]: 70%
Population Membrane Permeable-Phenotype (%) [8]: 0%
Population Mitochondria Different-Phenotype (%) [8]: 78%
Population Mitotic Cells (%) [8]: 35%
Population Pyknosed Nuclei (%) [8]: 20%
Population Tubulin-Different-Phenotype (%) [8]: 62%
Total Cell Count [8]: 361
Population Apoptotic (%) [9]: 30%
Population Fragmented Nuclei (%) [9]: 13%
Population Healthy Nuclei (%) [9]: 79%
Population Hoechst High Intensity Objects (%) [9]: 1%
Population Membrane Permeable-Phenotype (%) [9]: 1%
Population Mitochondria Different-Phenotype (%) [9]: 21%
Population Mitotic Cells (%) [9]: 69%
Population Normal (%) [9]: 98%
Population Pyknosed Nuclei (%) [9]: 6%
Population Tubulin-Different-Phenotype (%) [9]: 16%
Total Cell Count [9]: 841
Population Apoptotic (%) [10]: 28%
Population Hoechst High Intensity Objects (%) [10]: 3%
Population Membrane Permeable-Phenotype (%) [10]: 0%
Population Mitotic Cells (%) [10]: 71%
Population Normal (%) [10]: 96%
Population Pyknosed Nuclei (%) [10]: 7%
Population Tubulin-Different-Phenotype (%) [10]: 10%
Total Cell Count [10]: 675
Population Apoptotic (%) [11]: 37%
Population Fragmented Nuclei (%) [11]: 14%
Population Healthy Nuclei (%) [11]: 72%
Population Hoechst High Intensity Objects (%) [11]: 8%
Population Membrane Permeable-Phenotype (%) [11]: 1%
Population Mitochondria Different-Phenotype (%) [11]: 57%
Population Mitotic Cells (%) [11]: 62%
Population Normal (%) [11]: 91%
Population Pyknosed Nuclei (%) [11]: 12%
Population Tubulin-Different-Phenotype (%) [11]: 55%
Total Cell Count [11]: 706
Population Apoptotic (%) [12]: 60%
Population Healthy Nuclei (%) [12]: 74%
Population Hoechst High Intensity Objects (%) [12]: 6%
Population Mitochondria Different-Phenotype (%) [12]: 64%
Population Mitotic Cells (%) [12]: 40%
Population Normal (%) [12]: 93%
Population Pyknosed Nuclei (%) [12]: 11%
Total Cell Count [12]: 531
